Experimental data from different studies.
Compare with care: the assays were run in different laboratories. In brackets after ≈: the same amount, converted by molar mass.

COCC(=O)OCc1cc2[nH]c(=S)n(Cc3cccnc3)c(=O)c2cc1Cl has an MIC90 of 2.36 µM (≈ 0.958 µg/mL) (Mycobacterium tuberculosis; microbial growth; H37RV).
The IC50 of COc1ccc(-c2cc(C(F)(F)F)c3c(N)c(C(=O)NC45CC6CC(CC(C6)C4)C5)sc3n2)cc1 is reported as over 100 µM (HepG2; cell growth or viability; 72 h).
For N=C(CC(O)c1cc2c(F)cc(F)cc2c2cc(C(F)(F)F)ccc12)N1CCC(F)(F)CC1 (stereo not shown), the IC50 was 15.7 µM (HepG2; cell growth or viability, neutral red; 24 h).
With CC(C)C(=O)OCc1cc2[nH]c(=S)n(Cc3cncc(C(N)=S)c3)c(=O)c2cc1Cl the MIC90 was 18 µM (≈ 8.33 µg/mL) (Mycobacterium tuberculosis; microbial growth; H37RV).
CC(CNc1cc(-c2ccccn2)nc2nncn12)c1ccccc1 (stereo not shown) has an IC90 of 35 µM (Mycobacterium tuberculosis; microbial growth; H37RV).
With N=C(CC(O)c1cc2c(F)cc(F)cc2c2cc(C(F)(F)F)ccc12)NCc1ccc(F)cc1 (stereo not shown) the IC50 was 7.2 µM (HepG2; cell growth or viability, neutral red; 24 h).
O=c1c2cc(Cl)ccc2[nH]c(=S)n1Cc1ccc(-c2cscn2)nc1 has an MIC90 of over 100 µM (Mycobacterium tuberculosis; microbial growth; H37RV).
With Nc1c(C(=O)NCc2ccccc2)sc2nc(-c3ccccc3)ccc12 the IC50 was over 100 µM (HepG2; cell growth or viability; 72 h).
With FC(F)(F)Oc1ccc(CCNc2cc(-c3ccccn3)nc3nncn23)cc1 the MIC was 4 µM (≈ 1.6 µg/mL) (Mycobacterium tuberculosis; microbial growth; H37RV).
With O=c1c2ccccc2[se]n1-c1ccccc1 the EC50 was 3.72 µM (Trypanosoma cruzi; parasite growth; Vero; 72 h, intracellular, amastigote).
With COc1ccc(-c2cc(C(F)(F)F)c3c(N)c(C(=O)Nc4c(C)cccc4C)sc3n2)cc1 the IC50 was over 100 µM (HepG2; cell growth or viability; 72 h).
NC(=S)c1cncc(Cn2c(=S)[nH]c3ccc(Cl)cc3c2=O)c1 gave an MIC90 of over 100 µM (Mycobacterium tuberculosis; microbial growth; H37RV).
c1ccc(CCOc2cc(-c3ccccn3)nc3nncn23)cc1 gave an MIC of over 100 µM (Mycobacterium tuberculosis; microbial growth; H37RV).
The IC50 of Nc1c(C(=O)N2CCCC2)sc2nc(-c3ccc4c(c3)OCO4)cc(C(F)(F)F)c12 is reported as over 100 µM (HepG2; cell growth or viability; 72 h).
With Cc1cc(F)cc(C)c1NC(=N)CC(O)c1cc2c(F)cc(F)cc2c2cc(C(F)(F)F)ccc12 (stereo not shown) the IC50 was 6.3 µM (HepG2; cell growth or viability, neutral red; 24 h).
N#Cc1ccc(Cn2c(=S)[nH]c3ccc(Cl)cc3c2=O)cn1 has an MIC90 of over 100 µM (Mycobacterium tuberculosis; microbial growth; H37RV).
The IC50 of Cc1c(F)cccc1NC(=N)CC(O)c1cc2c(F)cc(F)cc2c2cc(C(F)(F)F)ccc12 (stereo not shown) is reported as 11.3 µM (HepG2; cell growth or viability, neutral red; 24 h).
COc1ccc(-c2cc(C(F)(F)F)c3c(N)c(C(=O)Nc4ccc(C)cc4C)sc3n2)cc1 has an IC50 of over 100 µM (HepG2; cell growth or viability; 72 h).
For Clc1ccc(CCNc2cc(-c3ccccn3)nc3cc(Br)nn23)cc1, the MIC was 36 µM (≈ 15.4 µg/mL) (Mycobacterium tuberculosis; microbial growth; H37RV).
With CN(C)CCC(c1cccnc1)n1c(=S)[nH]c2ccc(Cl)cc2c1=O (stereo not shown) the MIC90 was over 100 µM (Mycobacterium tuberculosis; microbial growth; H37RV).
N.N.[Cl][Pt][Cl] has an IC50 of 2.76 µM (Ramos; cell growth or viability, ATP luminescence; 72 h).
With O=c1c2cc(Cl)c(CO)cc2[nH]c(=S)n1Cc1cncnc1 the MIC90 was 3.23 µM (≈ 1.08 µg/mL) (Mycobacterium tuberculosis; microbial growth; H37RV).
COC1CN(C(=O)c2sc3ncccc3c2N)C1 gave an IC50 of over 100 µM (HepG2; cell growth or viability; 72 h).
O=c1[nH]c2cc(CO)c(Cl)cc2c(=O)n1Cc1cncnc1 has an MIC90 of 34.5 µM (≈ 11 µg/mL) (Mycobacterium tuberculosis; microbial growth; H37RV).
For CCN(CC)C(=O)c1sc2ncccc2c1N, the IC50 was over 100 µM (HepG2; cell growth or viability; 72 h).
